Experimental findings from ChEMBL document CHEMBL4364291, “Benzylideneacetone Derivatives Inhibit Osteoclastogenesis and Activate Osteoblastogenesis Independently Based on Specific Structure-Activity Relationship” (J Med Chem, 2019) are described below.

Calls of active or inactive are those of the source. The calls are words filed in the database; no cut-off is given here.

For data set [1], the system named is Mus musculus. Nature of the data set: Antiosteoporotic activity in ddY mouse model of OVX-induced osteoporosis assessed as increase in cross-sectional thickness in femur bone at 1 mg/kg, po administered once daily via gavage for 4 weeks by microcomputed tomographic analysis. It counts as functional, organism-based. In short, it runs like this:
(§1)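 Female ddY mice were ovariectomized. Oral gavage began 1 week after surgery and ran once daily for 28 d. Vehicle was 300 μL PBS containing 0.5% (v/v) DMSO, also given to sham and OVX controls. Mice were then euthanized and femur and tibia fixed for CT imaging. Values are mean ± SD of four mice.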

The next data set deals with T-24. Nature of the data set: Antiproliferative activity against human T24 cells after 24 hrs by MTT assay. It is filed as functional. The following applies: T-24, 24 h, read-out: LD50 (the source's name). In general terms: Formazan colour is commonly taken as a measure of viable cells.
Data set [2] has as its system BMDM. Nature of the data set: Effect on NFkappaB expression in M-CSF induced C57BL/6 mouse bone marrow macrophages at 0.5 uM measured over 5 days by Western blot analysis. It is filed as functional, cell-based. In a few lines: (§2)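 C57BL/6 BMM were proliferated with M-CSF alone without RANKL and treated at 0.5 or 10 μM. NF-κB expression was followed over time by Western blot.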
(In general: Immunoblotting shows a protein as a band on a membrane.)

Data set [3] in a line: Potency index, ratio of alendronate IC50 to test compound IC50 for inhibition of M-CSF/RANKL-induced osteoclast differentiation in C57BL/6 mouse bone marrow macrophages by measuring decrease in multinucleated TRAP+ cells incubated for 6 days with fresh media replacement on day 3 and measured on day 6 by TRAP staining-based microscopic analysis. It is filed as functional, BMDM.

Data set [4] deals with Mus musculus. Nature of the data set: Antiosteoporotic activity in ddY mouse model of OVX-induced osteoporosis assessed as increase in femur bone mineral density at 1 mg/kg, po administered once daily via gavage for 4 weeks by microcomputed tomographic analysis. It is filed as functional, organism-based. In short, it runs like this:
as §1

The test system of data set [5] is Mus musculus. Description: Antiosteoporotic activity in ddY mouse model of OVX-induced osteoporosis assessed as increase in trabecular thickness in femur bone at 1 mg/kg, po administered once daily via gavage for 4 weeks by microcomputed tomographic analysis. It is filed as functional, organism-based. In short, it runs like this: as §1
The test system of data set [6] is BMDM. Nature of the data set: Inhibition of RANKL-induced osteoclastogenesis in C57BL/6 mouse bone marrow macrophages assessed as increase in NFkappaB expression at 0.5 uM measured over 5 days by Western blot analysis. It is filed as functional, cell-based. In short, it runs like this: (§3)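 C57BL/6 BMM were grown with M-CSF plus RANKL over the course of osteoclastogenesis, treated at 0.5 or 10 μM. NF-κB and NFATc1 were followed by Western blot. The negative control was M-CSF only.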

Data set [7] in a line: Toxicity in ddY mouse model of OVX-induced osteoporosis assessed as increase in body weight at 1 mg/kg, po administered once daily via gavage for 4 weeks measured 5 weeks post OVX-challenge. It is filed as organism-based. The note with it: in vivo, 840 h. In short, it runs like this:
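Dosing of ddY mice began one week after ovariectomy: compound in 300 μL of 0.5% (v/v) DMSO-containing PBS by gavage once daily for 28 d. OVX and sham controls received vehicle. Body weight was compared with sham control 5 weeks after OVX.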

Data set [8] deals with BMDM. Nature of the data set: Inhibition of M-CSF/RANKL-induced osteoclast differentiation in C57BL/6 mouse bone marrow macrophages co-cultured with mouse MC3T3-E1 at 10 uM measured on day 7. It counts as functional, cell-based.
In data set [9] the test system is BMDM. Nature of the data set: Inhibition of RANKL-induced osteoclastogenesis in C57BL/6 mouse bone marrow macrophages assessed as effect on NFATc1 expression at 10 uM measured over 5 days by Western blot analysis. It counts as functional, cell-based. In a few lines:
as §3

Data set [10] deals with MC3T3-E1. Nature of the data set: Induction of osteoblast differentiation in mouse MC3T3-E1 cells assessed as increase in osteocalcin expression at 50 uM after 21 days by Western blot analysis relative to control. It is filed as functional. In a few lines: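 MC3T3-E1 cells were differentiated with osteoblast differentiation factors, with or without 50 μM compound, for 21 d. The negative control lacked differentiation factors. Osteocalcin in culture medium was measured by Western blot at 7, 14 and 21 d. Values are mean ± SD of three independent experiments.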

Data set [11] has as its system BMDM. Description: Inhibition of M-CSF/RANKL-induced osteoclast differentiation in C57BL/6 mouse bone marrow macrophages co-cultured with mouse MC3T3-E1 at 10 uM measured on day 21. It is filed as functional, cell-based.
The test system of data set [12] is BMDM. Nature of the data set: Effect on NFkappaB expression in M-CSF induced C57BL/6 mouse bone marrow macrophages at 10 uM measured over 5 days by Western blot analysis. It is filed as functional, cell-based. In a few lines: as §2
The nature of data set [13]: Inhibition of M-CSF/RANKL-induced osteoclast differentiation in C57BL/6 mouse bone marrow macrophage assessed as reduction in multinucleated TRAP+ cells at 10 uM incubated for 6 days with fresh media replacement on day 3 and measured on day 6 by TRAP staining-based microscopic analysis relative to control. It counts as functional. The following applies: C57BL/6, BMDM. In a few lines:
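BMM came from femur and tibia marrow of 5–8-week-old male C57BL/6 mice and were purified over lymphocyte separation medium. Cells, 1 × 10^5 per well, were grown in α-MEM/10% FBS with M-CSF (60 ng/mL) and RANKL (150 ng/mL) for 6 d, medium changed day 3. Compound range was 0.01−100 μM. TRAP+ multinucleated cells were counted on day 6.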

Data set [14] deals with BMDM. Nature of the data set: Inhibition of M-CSF/RANKL-induced osteoclast differentiation in C57BL/6 mouse bone marrow macrophages co-cultured with mouse MC3T3-E1 at 10 uM measured on day 14. It counts as functional, cell-based.
Data set [15] is described as follows: Cytotoxicity against mouse NIH/3T3 cells after 24 hrs by MTT assay. The note with it: read-out: LD50. It is filed as cell-based, NIH3T3. In a few lines: (§4)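 Cells were maintained in DMEM at 37 °C under 5% CO2. Growth and survival were estimated by MTT assay, and the value is reported as LD50.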
In data set [16] the test system is MC3T3-E1. Description: Induction of osteoblast differentiation in mouse ascorbic acid/beta-glycerophosphate-induced MC3T3-E1 cells assessed as increase in RUNX2 expression at 50 uM after 21 days by Western blot analysis relative to control. It counts as functional. In a few lines:
(§5)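 MC3T3-E1 cells were induced with osteoblast differentiation factors, with or without 50 μM compound, for 21 d. Cells were harvested at 7, 14 and 21 d and RUNX2 was quantified by Western blot against untreated differentiated cells. The negative control lacked differentiation factors. Values are mean ± SD of three independent experiments.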

For the next data set, the system named is AGS. Nature of the data set: Antiproliferative activity against human AGS cells after 24 hrs by MTT assay. It is filed as functional. The note with it: read-out: LD50 (the source's name).
Data set [17] relates to MC3T3-E1. Nature of the data set: Induction of osteoblast differentiation in ascorbic acid/beta-glycerophosphate-induced mouse MC3T3-E1 cells co-cultured with C57BL/6 mouse bone marrow macrophages assessed as increase in osteocalcin expression at 10 uM measured on day 21 by Western blot analysis. It is filed as functional, cell-based. In short, it runs like this: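 MC3T3-E1 and C57BL/6 BMM cocultures were given osteoblast plus osteoclast differentiation factors, with or without 10 μM compound, for 21 d. The negative control had M-CSF only. Osteocalcin in culture medium was quantified by Western blot at 7, 14 and 21 d.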

Data set [18] is described as follows: Cytotoxicity against human HaCaT cells after 24 hrs by MTT assay. It counts as cell-based. The note with it: read-out: LD50. In short, it runs like this: as §4
In data set [19] the test system is MC3T3-E1. Nature of the data set: Induction of osteoblast differentiation in mouse MC3T3-E1 cells co-cultured with C57BL/6 mouse bone marrow macrophages assessed as activation of ALP production at 10 uM measured on day 7 relative to control. It counts as functional. In short, it runs like this: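 MC3T3-E1 cells were cocultured with C57BL/6 BMM in differentiation factors for both cell types, with 10 μM compound, and grown for 21 d. ALP production was measured at 7, 14 and 21 d after coculture induction, relative to untreated cells.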

Data set [20] relates to MC3T3-E1. Description: Induction of osteoblast differentiation in ascorbic acid/beta-glycerophosphate-induced mouse MC3T3-E1 cells assessed as increase in RUNX2 expression at 50 uM after 7 days by Western blot analysis relative to control. It is filed as functional. In a few lines:
as §5

Consider `COc1ccc(/C=C/C(C)=O)cc1O`, for which the outcome with Mus musculus [1], with Mus musculus [4] and with Mus musculus [5] was Active. For the same molecule, the CC50 with T-24 was determined as 180 µM. Also, in the data set on BMDM [2], the outcome was inactive. Moreover, the “Ratio IC50” value in data set [3] stood at 30. The inhibition result with BMDM [6] was “Active”. The Activity entry in data set [7] is “Toxic”.
As for `CC(=O)/C=C/c1ccc(O)c(O)c1`, the inhibition result in the data set on BMDM [8], in the data set on BMDM [11] and in the data set on BMDM [14] was “Active” in each case. In the data set on BMDM [9], the inhibition entry is “inactive”. The “fold change (FC)” value in the data set on MC3T3-E1 [10] is 2; in the data set with MC3T3-E1 [16] it was 3.2; with MC3T3-E1 [20], 1.7. Also, the result in the data set on BMDM [12] was inactive. Besides, the inhibition at 10 µM in [13] came out at 100%. Moreover, the figures for the CC50 at 24 h in [15] and in data set [18] were above 5000 µM and 3500 µM, respectively. Moreover, the CC50 in the data set on AGS is 60 µM. In addition, in the data set with MC3T3-E1 [17], the result was Active. Further, in the data set on MC3T3-E1 [19], the Activity is on record as 100%.

As usually defined, the inhibition is the change of the read-out against control, counted positive when it falls.
